Screening results (PubChem BioAssay)
ARFGAP1 inh – inhibitors of rat ARFGAP1 GAP activity, primary screen, biochemical, fluorescence polarization, GDP tracer | ADP-ribosylation factor GTPase-activating protein 1 (Rattus norvegicus), Q62848 | Arfgap1-stimulated ARF1 GTP hydrolysis, GDP FP detection | inhibition, % at 16.5 µM | 360,000 tested, 0.26% active | AID 651572, 2012;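 active = inhibition above a per-plate limit, mean inhibition of low control wells plus 3 SD, cut at about 25% in these data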;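 note: 0% = DMSO wells with enzyme and 100% = wells lacking Arfgap1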
Target sequence (Q62848 1-136 limits assumed): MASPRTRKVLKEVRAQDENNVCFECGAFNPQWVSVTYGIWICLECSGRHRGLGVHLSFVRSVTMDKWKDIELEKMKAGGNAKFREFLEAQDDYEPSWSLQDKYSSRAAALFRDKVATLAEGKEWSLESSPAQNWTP
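System: truncated rat Arfgap1 GAP domain / Benchmarks: high control wells lacking Arfgap1, low control full reaction with DMSO / Times: compound-enzyme preincubation 20 min, reaction 120 min, detection 60 min, 25 °C / Repeats: one replicate per compound / Also added: human ARF1(Δ1-17)-GTP substrate / Measured by: Tracer-displacement fluorescence polarization with EDTA stop, 620/688 nm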
pPAFAH FP inh – pPAFAH enzyme inhibitors, primary screen, biochemical, fluorescence polarization, human; Platelet-activating factor acetylhydrolase (Homo sapiens), Q13093; recombinant pPAFAH, FP-rhodamine probe fluorescence polarization; inhibition, % at 3.39 µM; 330,000 tested, 1.5% active;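 active = inhibition above the mean inhibition across the screen plus 3 SD, cut at about 25% in these data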;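 note: inhibitors block binding of the rhodamine activity-based probe so polarization drops; 0% = enzyme with DMSO and 100% = wells lacking pPAFAH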
Target sequence (Q13093 whole entry, looked up): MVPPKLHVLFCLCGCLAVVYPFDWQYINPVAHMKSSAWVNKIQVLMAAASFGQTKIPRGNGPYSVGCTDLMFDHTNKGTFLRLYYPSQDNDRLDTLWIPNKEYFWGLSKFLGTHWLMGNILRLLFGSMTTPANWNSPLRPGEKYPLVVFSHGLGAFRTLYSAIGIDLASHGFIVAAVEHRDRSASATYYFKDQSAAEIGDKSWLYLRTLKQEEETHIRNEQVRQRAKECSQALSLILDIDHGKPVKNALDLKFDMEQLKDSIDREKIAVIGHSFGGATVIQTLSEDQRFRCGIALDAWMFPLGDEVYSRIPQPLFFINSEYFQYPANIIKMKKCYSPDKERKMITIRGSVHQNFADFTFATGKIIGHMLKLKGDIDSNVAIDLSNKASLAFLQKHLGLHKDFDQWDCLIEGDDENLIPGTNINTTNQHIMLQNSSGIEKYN
PAFAH2 FP inh – PAFAH2 enzyme inhibitors, primary screen, biochemical, fluorescence polarization, human. 340,000 tested, 0.99% active. recombinant PAFAH2, FP-rhodamine activity probe. inhibition, % at 3.39 µM;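 active = inhibition above the mean over all tested compounds plus 3 SD, cut at about 30% in these data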;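 note: inhibitors block probe labeling of enzyme so polarization drops; 0% = enzyme with DMSO and 100% = wells lacking PAFAH2 protein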
ASAP1 inh – inhibitors of human ASAP1 ArfGAP activity, primary screen, biochemical, fluorescence polarization. Arf-GAP with SH3 domain, ANK repeat and PH domain-containing protein 1 (Homo sapiens), …. ASAP1-stimulated ARF1 GTP hydrolysis, GDP FP detection. inhibition, % at 16.5 µM. 360,000 tested, 0.19% active. AID 624377, 2012; in the data active = inhibition above about 25%;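 note: 0% = vehicle with enzyme and substrate and 100% = no enzyme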
PAFAH1B3 inh – PAFAH1B3 enzyme inhibitors, primary screen, biochemical, fluorescence polarization, human; AID 492972, 2010; Platelet-activating factor acetylhydrolase IB subunit alpha1 (Homo sapiens), Q15102; inhibition, % at 3.39 µM; recombinant PAFAH1B3, FP-rhodamine probe; 340,000 tested, 0.28% active;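 active = inhibition above the screen-wide average of all tested compounds plus 3 SD, cut at about 25% in these data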;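 note: 0% = enzyme with DMSO only and 100% = wells lacking PAFAH1B3 protein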
PAFAH1B2 inh – PAFAH1B2 enzyme inhibitors, primary screen, biochemical, fluorescence polarization, human | recombinant PAFAH1B2, FP-rhodamine activity probe | AID 492953, 2010 | 340,000 tested, 1.2% active | inhibition, % at 3.39 µM | Platelet-activating factor acetylhydrolase IB subunit alpha2 (Homo sapiens), P68402;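 active = inhibition above the mean of all tested compounds plus 3 SD, cut at about 24% in these data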;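 note: 0% = enzyme with DMSO and 100% = wells lacking PAFAH1B2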
* = called active by the depositor; nt = not tested or not shown. This is a sample that favours compounds with a hit; in the whole collection about 2.7% have one here.

SMILES | ARFGAP1 inh | pPAFAH FP inh | PAFAH2 FP inh | ASAP1 inh | PAFAH1B3 inh | PAFAH1B2 inh
COC(=O)C1=C(C)N(C)C(=NCc2cccc(C(F)(F)F)c2)NC1c1cccc(Cl)c1 (stereo not given) | -5 | nt | nt | -14 | nt | nt
N#Cc1c(NC(=O)CSc2nnc(-c3ccco3)n2-c2ccccc2)sc2c1CCC2 | 7 | 13 | 8 | 1 | 2 | 3
Cn1cccc1CC(=O)N/N=C/C=C/c1ccco1 | 2 | 27* | 16 | -3 | 6 | -4
COc1ccc([C@@H]2CC=C(C(=O)O)[C@H](c3ccc(C(C)(C)C)cc3)N2S(=O)(=O)c2ccc(C)cc2)cc1OC | 3 | 3 | -3 | 18 | -2 | 13
O=C(CSc1nc2ccccc2s1)NNC(=S)Nc1ccccc1 | -14 | 1 | -2 | 2 | 3 | 4
CC1(OC(=O)c2cccs2)C(=O)C=C2C=C3CCCN3C=C2C1=O (stereo not given) | nt | 28* | 22 | nt | 11 | 7
CC(NC(=O)c1ccccc1F)C12CC3CC(CC(C3)C1)C2 (stereo not given) | 6 | 6 | 8 | 0 | 11 | 27*
CCOC(=O)N1CCN(C(=O)C[C@@H]2C[C@@]3(C(=O)OC)CC(C)(C)CC=C3N(Cc3ccccc3)C2=O)CC1 | 2 | nt | nt | -1 | nt | nt
C=CCNC(=O)C1CCN(S(=O)(=O)c2ccc(Br)cc2)CC1 | 8 | 4 | -1 | -4 | 4 | 33*
Cc1cc([N+](=O)[O-])nn1Cc1ccc(C(=O)N/N=C/c2ccc(O)cc2O)cc1 | 9 | 29* | -13 | 11 | 15 | 5
O=C(COc1ccc(Cl)cc1)c1ccc(O)cc1O | -1 | -2 | -8 | 2 | 3 | 27*
CCOC(=O)C1CSCCS(=O)(=O)N1Cc1ccc(F)cc1 (stereo not given) | 13 | nt | nt | 0 | nt | nt
O=c1cc[nH]c2c(Cl)cccc12 | 0 | -1 | -2 | -9 | 3 | 9
CC(C)(C)NC(=O)NC(=O)COC(=O)c1cccc(NS(=O)(=O)c2ccc(F)c(F)c2)c1 | -4 | 12 | 11 | -7 | 0 | 0
O=C(C(=O)N1CCC(CNC(=O)C2COc3ccccc3O2)CC1)c1cccs1 (stereo not given) | 1 | nt | nt | 1 | nt | nt
COc1cccc2c1C(=O)c1c(O)c3c(c(O)c1C2=O)CC(O)(C(=O)CO)CC3OC1CC(N(C)C)C(O)C(C)O1 (stereo not given) | 4 | nt | 60* | -7 | 47* | 61*
CC(=O)Nc1ccc2nc(NS(=O)(=O)c3ccc(C)cc3)sc2c1 | 2 | 26* | 1 | 16 | 14 | 6
Cc1cnc(C(=O)OCC(=O)Nc2ccc(C)c(S(=O)(=O)N3CCOCC3)c2)cn1 | -7 | -4 | -1 | 2 | 14 | 3
COC(=O)CCCC1=CC2=C(c3ccccc3)C(=O)C(C)(OC(=O)C3CCCC3)C(=O)C2=CN1C(CO)CO (stereo not given) | -19 | 5 | 4 | -3 | -5 | 2
COC(=O)C1=C(C)N(C)C(=NCc2ccc3c(c2)OCO3)NC1c1ccc(F)cc1 (stereo not given) | 11 | nt | nt | -5 | nt | nt
COc1ccc2nc(C)cc(SCC(=O)N/N=C/c3cccc4ccccc34)c2c1 | -4 | -2 | -8 | 8 | -20 | -1
CN(NS(=O)(=O)c1ccc(Cl)cc1)c1ncc(C(F)(F)F)cc1Cl | -6 | -3 | -2 | -7 | 5 | 28*
Cc1cccc(N(C)C(=O)COc2cc(=O)n(C)c3ccccc23)c1 | 6 | 34* | -3 | 16 | 8 | 4
COc1cccc([C@@H]2CC=C(C(=O)O)[C@H](c3ccc(C)cc3)N2S(=O)(=O)c2ccc(C)cc2)c1 | -3 | 3 | -9 | -15 | 4 | 27*
C[C@@H]1NS(=O)(=O)c2ccc(F)cc2O[C@@H]1c1ccccc1 | 9 | nt | nt | 3 | nt | nt
SMILES | ARFGAP1 inh | pPAFAH FP inh | PAFAH2 FP inh | ASAP1 inh | PAFAH1B3 inh | PAFAH1B2 inh
Cc1ccccc1S(=O)(=O)N(C)C[C@@H]1OCc2cn(nn2)CCCC(=O)N([C@@H](C)CO)C[C@H]1C | -12 | nt | nt | -20 | nt | nt
O=C(O)c1cccc(S(=O)(=O)Nc2ccccc2Cl)c1 | -8 | 4 | 3 | -3 | -4 | 5
COc1ccc(/C=N/NC(=O)c2cc3c(OC)ccc(OC)c3[nH]2)cc1O | -1 | 24 | 5 | 12 | 22 | 29*
Cc1ccc(C)c(NC(=O)COC(=O)c2ccc3c(c2)OCO3)c1 | -1 | 5 | 20 | -6 | 16 | 2
Cc1cc(NS(=O)(=O)c2ccc(Nc3nc(-c4ccc(C)c(C)c4)cs3)cc2)no1 | -11 | 34* | 25 | 3 | -2 | 8
O=C(c1ccc(Oc2cc(Cl)cc(Cl)c2)o1)N1CCCCC1 | 9 | 32* | 12 | 8 | 4 | 4
CCN(c1ccc(OC)cc1)S(=O)(=O)N1CCCC(C(=O)NCc2ccc(OC(C)C)cc2)C1 (stereo not given) | 6 | nt | nt | 10 | nt | nt
N=c1n(Cc2ccccc2)c2ccccc2n1CC(O)c1ccco1 (stereo not given) | 2 | 3 | 46* | 0 | 28* | 38*
COc1ccc(S(=O)(=O)N(C)C)cc1NC(=O)CCCSc1ccccc1 | -7 | 15 | -10 | 8 | 3 | 1
CCN1CCN(c2cc(C)c3cc(NC(=O)c4cc(OC)cc(OC)c4)ccc3n2)CC1 | 5 | 29* | -3 | 8 | -1 | 3
O=C(O)C1C2C=CC3(CN(C/C=C/c4ccccc4)C(=O)C13)O2 (stereo not given) | 9 | 31* | 8 | -3 | -2 | 3
CCOC(=O)CC(=O)CSc1nc2c(c(-c3cccs3)c1C#N)CCC2 | -5 | 13 | 6 | -5 | 6 | 11
COc1ccc(OC)c(/C=N\NC(=O)c2cc3c(ccc4ccccc43)o2)c1 | 11 | 3 | -22 | 9 | -15 | -5
O=C(CCC(=O)N1CCSc2ccccc21)NC1CCCCC1 | 7 | -1 | 0 | 6 | 2 | 2
COC(=O)CSc1nnc(SCc2ccc(Cl)cc2)s1 | 10 | 6 | 6 | -8 | 3 | 31*
COc1ccccc1CNC(=O)COC(=O)c1ccncc1 | 6 | 1 | 6 | -1 | 11 | 8
CCn1cc([N+](=O)[O-])c(C(=O)Nc2ccn(Cc3ccccc3)n2)n1 | -4 | -3 | -5 | 4 | 4 | 1
CCOc1cc2[nH]c(=O)n(CCCC(=O)NCc3ccc(OC)cc3)c(=O)c2cc1OCC | 4 | 3 | 2 | -2 | 4 | 32*
CCOC(=O)N/N=C/c1ccc(OCCSc2ccc(Cl)cc2)c(OC)c1 | -8 | 34* | 1 | 3 | 3 | 18
Cc1nc(NC(=O)COC(=O)CCC(=O)c2cccs2)c(Cl)cc1Cl | -7 | 21 | 4 | 5 | 6 | 0
